The text below walks through data of ChEMBL document CHEMBL2384935, “Role of Amphiphilicity in the Design of Synthetic Mimics of Antimicrobial Peptides with Gram-negative Activity” (ACS Med Chem Lett, 2013).

Converted amounts (≈) assume the structure as drawn.

A short description of series [1]: Hemolytic activity in human RBC assessed as hemoglobin release after 1 hr. It is filed as ADME, cell-based, Erythrocyte. The conditions noted are these: human red blood cells. The procedure, abridged:
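Human red blood cells were exposed to the compounds. The value is the HC50, the concentration that produces 50% hemolysis of the RBCs.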

In series [2] the test system is Escherichia coli. The experiment in a line: Antibacterial activity against Escherichia coli ATCC 25922 assessed as growth inhibition after 18 hrs by CLSI microbroth dilution assay. It is filed as functional. The settings on record: ATCC 25922, 18 h. (In general: Broth dilution looks for growth in wells or tubes with falling amounts of substance.)
Series [3] relates to Staphylococcus aureus. Briefly: Antibacterial activity against Staphylococcus aureus ATCC 27660 assessed as growth inhibition after 18 hrs by CLSI microbroth dilution assay. The class given is functional. The settings on record: ATCC 27660, 18 h.

With `NCCCOc1cc(OCCCN)cc(-c2cc(NC(=O)Cc3c[nH]c4ccccc34)cc(-c3cc(OCCCN)cc(OCCCN)c3)c2)c1`, the concentration for 50% haemolysis (HC50) (commonly the concentration giving 50% haemolysis) at 1 h in series [1] is 519 µg/mL. Besides, the minimal inhibitory concentration (MIC) (usually the least concentration at which growth counts as inhibited) was over 50 µg/mL in series [2] and 12.5 µg/mL (≈ 18 µM) in series [3].

With `NCCCOc1cc(OCCCN)cc(-c2cc(NC(=O)c3ccc4ccccc4c3)cc(-c3cc(OCCCN)cc(OCCCN)c3)c2)c1`, the concentration for 50% haemolysis (HC50) at 1 h in series [1] turned out to be 422 µg/mL. Also, the MIC is over 50 µg/mL in series [2] and 6.25 µg/mL (≈ 9.03 µM) in series [3].

Consider `NCCCOc1cc(OCCCN)cc(-c2cc(NC(=O)c3ccc(-c4ccccc4)cc3)cc(-c3cc(OCCCN)cc(OCCCN)c3)c2)c1`, for which the HC50 at 1 h in series [1] was 113 µg/mL. The MIC in series [2] was determined as 25 µg/mL (≈ 34.8 µM); in series [3], 1.56 µg/mL (≈ 2.17 µM).

As for `NCCCOc1cc(OCCCN)cc(-c2cc(-c3ccccc3)cc(-c3cc(OCCCN)cc(OCCCN)c3)c2)c1`, the concentration for 50% haemolysis (HC50) at 1 h in series [1] is 537 µg/mL. The figures for the minimal inhibitory concentration (MIC) in series [2] and in series [3] were 3.13 µg/mL (≈ 5.23 µM) and 12.5 µg/mL (≈ 20.9 µM), respectively.

Take `Cc1ccc(-c2cc(-c3cc(OCCCN)cc(OCCCN)c3)cc(-c3cc(OCCCN)cc(OCCCN)c3)c2)cc1`: the HC50 at 1 h in series [1] worked out at 279 µg/mL. The results for the MIC in series [2] and in series [3] were 3.13 µg/mL (≈ 5.11 µM) and 0.78 µg/mL (≈ 1.27 µM), respectively.

Regarding `NCCCOc1cc(OCCCN)cc(-c2cc(-c3cc(OCCCN)cc(OCCCN)c3)cc(-c3cc4ccccc4[nH]3)c2)c1`, the HC50 at 1 h in series [1] is 634 µg/mL. Also, the MIC was 6.25 µg/mL (≈ 9.8 µM) in series [2] and 1.56 µg/mL (≈ 2.45 µM) in series [3].

Consider `CC(C)(C)c1ccc(-c2cc(-c3cc(OCCCN)cc(OCCCN)c3)cc(-c3cc(OCCCN)cc(OCCCN)c3)c2)cc1`, for which, in series [1], the concentration for 50% haemolysis (HC50) at 1 h was found to be 41 µg/mL. In addition, the minimal inhibitory concentration (MIC) in series [2] is 3.13 µg/mL (≈ 4.78 µM); in series [3], 1.56 µg/mL (≈ 2.38 µM).

Consider `NCCCOc1cc(OCCCN)cc(-c2cc(-c3cc(OCCCN)cc(OCCCN)c3)cc(-c3cc(C(F)(F)F)cc(C(F)(F)F)c3)c2)c1`, for which the HC50 at 1 h in series [1] came to 34 µg/mL. Moreover, the MIC in series [2] came to 6.25 µg/mL (≈ 8.51 µM); in series [3], 1.56 µg/mL (≈ 2.12 µM).

In the case of `NCCCOc1cc(OCCCN)cc(-c2cc(NC(=O)c3ccccc3)cc(-c3cc(OCCCN)cc(OCCCN)c3)c2)c1`, in series [1], the HC50 at 1 h was over 1000 µg/mL. Besides, the minimum inhibitory concentration (MIC) is over 50 µg/mL in series [2] and 50 µg/mL (≈ 77.9 µM) in series [3].

As for Ac-GIGKFLKKAKKFGKAFVKILKK-NH2, the HC50 at 1 h in series [1] came out at 120 µg/mL. Further, the minimal inhibitory concentration (MIC) in series [2] was determined as 16 µg/mL; in series [3] it was 8 µg/mL.
